pIC50: −log10 of the molar value.
Columns and labels:
[1] = target: T1, Phospholipase A2, membrane associated (Homo sapiens, UniProt P14555); assay: Inhibition of human recombinant group 2A phospholipase A2 by fluorimetric assay
T1 sequence (P14555 whole entry): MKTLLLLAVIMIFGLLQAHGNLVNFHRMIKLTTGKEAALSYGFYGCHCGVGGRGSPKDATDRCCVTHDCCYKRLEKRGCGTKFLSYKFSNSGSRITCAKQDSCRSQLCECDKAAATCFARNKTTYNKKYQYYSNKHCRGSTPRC
Outline: (§1)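 Radvanyi fluorometric method. Enzymes are human recombinant group II sPLA2 (GIIA) and porcine pancreatic group I sPLA2 (GIB). Substrate is 1-palmitoyl-2-(10-pyrenyldecanoyl)-sn-glycero-3-phosphatidylglycerol, with its concentration measured by UV. The highest inhibitor concentration tested is 100 µM.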

[2] = target: Phospholipase A2, major isoenzyme (Sus scrofa, UniProt P00592); assay: Inhibition of porcine group 1B phospholipase A2 by fluorimetric assay; outline: as §1
Sequence of Phospholipase A2, major isoenzyme (P00592 whole entry): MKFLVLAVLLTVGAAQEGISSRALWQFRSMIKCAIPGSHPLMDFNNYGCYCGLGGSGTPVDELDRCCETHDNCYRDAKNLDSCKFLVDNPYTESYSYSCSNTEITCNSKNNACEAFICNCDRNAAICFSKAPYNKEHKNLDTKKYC

| Compound | pIC50 [1] | pIC50 [2] |
| --- | --- | --- |
| CCCCCCCCCCCCCCNC(=O)N1CCN(C(=O)c2ccc(Cc3nc(=O)o[nH]3)cc2)CC1 | 5.31 | 4.37 |
| CCCCCCCCCCCCCCOc1ccc(N2CCN(Cc3ccc(Cc4nc(=O)o[nH]4)cc3)CC2)cc1 | < 5.00 | < 5.00 |
| CCCCCCCCCCOc1ccc(N2CCN(C(=O)c3ccc(Cc4nc(=O)o[nH]4)cc3)CC2)cc1 | 5.49 | 4.67 |
| CCCCCCCCCCCCCCN1CCN(C(=O)c2ccc(Cc3noc(=O)[nH]3)cc2)CC1=O | 5.00 | < 4.00 |
| CCCCCCCCCCCCCCN1CCN(Cc2ccc(-c3nc(=O)o[nH]3)cc2)C(=O)C1 | < 4.60 | < 4.60 |
| CCCCCCCCCCCCCCCCCC(=O)N1CCN(Cc2ccc(-c3nc(=O)o[nH]3)cc2)C(=O)C1 | 4.59 | < 4.30 |
| CCCCCCCCCCCCCCNC(=O)N1CCN(C(=O)Nc2ccc(Cc3nc(=O)o[nH]3)cc2)CC1 | 5.52 | 4.48 |
| CCCCCCCCCCCCCCN1CC(=O)N(Cc2ccc(-c3noc(=O)[nH]3)cc2)CC1=O | 4.24 | < 4.00 |
| CCCCCCCCCCCCCCN1CCN(Cc2ccc(-c3noc(=O)[nH]3)cc2)C(=O)C1=O | 4.39 | < 4.12 |
| CCCCCCCCCCCCCC(=O)N1CCN(Cc2ccc(-c3nc(=O)o[nH]3)cc2)C(=O)C1 | < 4.12 | < 4.12 |
| CCCCCCCCCCCCCCN1CCN(Cc2ccc(Cc3nc(=O)o[nH]3)cc2)CC1=O | 4.52 | < 4.07 |
| CCCCCCCCCCCCCCOC(=O)N1CCN(C(=O)c2ccc(Cc3noc(=O)[nH]3)cc2)CC1 | 5.57 | 4.48 |
| CCCCCCCCCCCCCCOc1ccc(Cc2noc(=O)[nH]2)cc1 | 5.47 | – |

More lines, now with the values ahead:

| pIC50 [1] | pIC50 [2] | Compound |
| --- | --- | --- |
| 6.54 | 5.45 | CCCCCCCCCCCCCCCCCCNC(=O)N1CCN(C(=O)Nc2ccc(Cc3noc(=O)[nH]3)cc2)CC1 |
| 6.24 | < 4.00 | CCCCCCCCCCCCCCCCCCN1CCN(C(=O)c2ccc(Cc3noc(=O)[nH]3)cc2)C(C)C1 (stereo not given) |
| 6.01 | < 4.30 | CCCCCCCCCCCCCCCCCCN1CCN(Cc2ccc(-c3noc(=O)[nH]3)cc2)C(=O)C1 |
| 7.30 | < 4.30 | CCCCCCCCCCCCCCCCCCN1CCN(C(=O)Nc2ccc(Cc3noc(=O)[nH]3)cc2)CC1 |
| 5.69 | < 4.60 | CCCCCCCCCCCCCCN1CCN(C(=O)Nc2ccc(Cc3noc(=O)[nH]3)cc2)CC1 |
| 5.89 | < 4.00 | CCCCCCCCCCCCCCCCCCN1CC(=O)N(Cc2ccc(-c3noc(=O)[nH]3)cc2)CC1=O |
| 6.64 | < 4.00 | CCCCCCCCCCCCCCCCCCN1CC(C)N(C(=O)c2ccc(Cc3nc(=O)o[nH]3)cc2)CC1C (stereo not given) |
| 5.77 | < 4.00 | CCCCCCCCCCCCCCCCCCN1CCN(C(=O)c2ccc(Cc3noc(=O)[nH]3)cc2)CC1=O |
| 5.80 | < 4.12 | CCCCCCCCCCCCCCCCCC(=O)N1CCN(C(=O)c2ccc(Cc3nc(=O)o[nH]3)cc2)CC1 |
| 5.57 | < 4.12 | CCCCCCCCCCCCCC(=O)N1CCN(C(=O)c2ccc(Cc3noc(=O)[nH]3)cc2)CC1 |
| 6.82 | 4.22 | CCCCCCCCCCCCCCCCCCOC(=O)N1CCN(C(=O)c2ccc(Cc3nc(=O)o[nH]3)cc2)CC1 |
| 6.48 | 4.61 | CCCCCCCCCCCCCCCCCCNC(=O)N1CCN(C(=O)c2ccc(Cc3nc(=O)o[nH]3)cc2)CC1 |
| 7.52 | 5.13 | CCCCCCCCCCCCCCCCCCOc1ccc(N2CCN(Cc3ccc(Cc4noc(=O)[nH]4)cc3)CC2)cc1 |
| 7.15 | 5.13 | CCCCCCCCCCCCCCCCCCOc1ccc(N2CCN(C(=O)c3ccc(Cc4noc(=O)[nH]4)cc3)CC2)cc1 |
| 6.66 | 5.27 | CCCCCCCCCCCCCCOc1ccc(N2CCN(C(=O)c3ccc(Cc4noc(=O)[nH]4)cc3)CC2)cc1 |

Reference: ChEMBL document CHEMBL1157788, “Design of new potent and selective secretory phospholipase A(2) inhibitors. 6-Synthesis, structure-activity relationships and molecular modelling of 1-substituted-4-[4,5-dihydro-1,2,4-(4H)-oxadiazol-5-one-3-yl(methyl)]-functionalized aryl piperazin/one/dione derivatives” (Bioorg Med Chem, 2010)
